Measured values pooled from the literature.
Lines come from different studies, so protocols differ.
Target: Calcium/calmodulin-dependent protein kinase kinase 2 (CAMKK2, Homo sapiens, UniProt Q96RR4)

With `Oc1cccc(-c2nc(N3CCOCC3)c3oc4ncccc4c3n2)c1` the remaining activity was 114% (enzyme activity; inhibitor; 10 µM).
`COc1cccc2c(NCc3ccccc3)nc(-n3c(N)nc4ccccc43)nc12` has an inhibition of -5.8% (target engagement in cells; inhibitor; chemoproteomics; 20 mM).
`COc1cc(Nc2cnc(C#N)c(O[C@H](C)CN(C)C)n2)ncc1-c1cnn(C)c1` gave a remaining activity of 103% (enzyme activity; inhibitor; radiometric; 1 µM).
The ΔTm of `COc1cc2nccc(Oc3ccc(NC(=O)Nc4ccc(F)cc4F)c(F)c3)c2cc1OC` is reported as 5 to 10 °C (thermal stability; DSF; 10 µM).
`O=C1Nc2ccc(Cl)cc2C1=Cc1cc(Cl)c(O)c(Cl)c1` gave a remaining signal of 51.5% (cell-free assay; 0.5 µM).
With `Cn1c2c(c3ccc(Cl)c(Cl)c31)C(C#N)C1(CCCC1)NC2=O` (centres unmarked) the ΔTm was 0.3 °C (thermal stability; DSF; 10 µM).
With `CC(C)(C)C(=O)c1sc(NC2CCCCC2)nc1N` the remaining activity was 83% (enzyme activity; inhibitor; 10 µM).
`O=C1NC(=O)c2cc(Nc3ccc(F)cc3)c(Nc3ccc(F)cc3)cc21` has a remaining signal of 88.3% (cell-free assay; 0.5 µM).
`Nc1nc(Nc2ccccc2)sc1C(=O)c1c(F)cccc1F` has a remaining activity of 12% (enzyme activity; inhibitor; 10 µM).
For `COc1ccc2c(c1)O[C@H](c1ccc(OC)c(OC)c1)C[C@@H]2NC(=O)C1(c2ccc3c(c2)OC(F)(F)O3)CC1`, the remaining binding was 100% (cell-free assay; competition with immobilised ligand; 1 µM).
For `Cc1ccc(NC(=O)c2ccc(C)c(C(F)(F)F)c2)cc1C#Cc1nn(C2CCC(O)CC2)c2ncnc(N)c12` (centres unmarked), the remaining signal was 55% (cell-free assay; 10 µM).
The remaining binding of `O=C(O)[C@H]1[C@H](Cn2nnc3ccccc3c2=O)CC[C@@H]1C(=O)c1ccc(OCCC2CCOCC2)cc1` is reported as 90% (cell-free assay; competition with immobilised ligand; 1 µM).
With `CN(C)c1nccc(-c2cnc3ncccn23)n1` the remaining binding was 100% (binding; 1 µM).
The remaining binding of `C[C@H](c1ccnc(Nc2nc3ccc(-c4cc(N(C)C)ncn4)cc3[nH]2)c1)N1CCN(C(=O)CC(F)(F)F)CC1` is reported as 77% (cell-free assay; competition with immobilised ligand; 0.1 µM).
`O=C(Nc1cnn(-c2csc(C(=O)NC3COC3)c2)c1)Nc1ccccc1Cl` gave a remaining activity of 91.1% (enzyme activity; inhibitor; 5 µM).
The remaining binding of `COc1cc(-c2cn(C3CCc4ccccc4N(CC(F)(F)F)C3=O)nn2)ccc1-n1ccc(C)n1` (centres unmarked) is reported as 100% (cell-free assay; competition with immobilised ligand; 1 µM).
For `Cc1ccc(C(=O)NCc2ccsc2)cc1C#Cc1cn(C(C)C)c2ncnc(N)c12`, the activity vs control was 110% (enzyme activity; inhibitor; 1 µM).
For `CC(C)(C)c1nc2c(s1)c1nc(N)ncc1c1ccc(NS(=O)(=O)c3c(F)cccc3F)c(F)c12`, the remaining activity was 107% (enzyme activity; inhibitor; radiometric; 1 µM).
`COc1cc(/C=C/C(=O)CC(=O)/C=C/c2ccc(O)c(OC)c2)ccc1O` gave an activity vs control of 44% (enzyme activity; inhibitor; 1 µM).
For `O=C(O)c1cc(-c2ccc(C3CCNCC3)cc2)c2ccc(-c3ccc(C(F)(F)F)cc3)cc2c1`, the remaining binding was 100% (cell-free assay; competition with immobilised ligand; 1 µM).
With `CCN1CCC2(CC1)NC(=O)c1c(c3ccc(Cl)c(Cl)c3n1C)C2C#N` (racemic) the ΔTm was 0.5 °C (thermal stability; DSF; 10 µM).
For `Cc1c[nH]c2nccc(Oc3c(F)cc(Nc4cc(Cl)nc(N)n4)cc3F)c12`, the remaining binding was 98% (cell-free assay; competition with immobilised ligand; 0.1 µM).
`CCC1(CC)NC(=O)c2c(c3ccc(Cl)c(Cl)c3n2C)C1C#N` (centres unmarked) has a ΔTm of 0.3 °C (thermal stability; DSF; 10 µM).
The remaining signal of `N#CCCc1ccc2c(c1)-c1[nH]c3ccc([N+](=O)[O-])cc3c1CC(=O)N2` is reported as 86.8% (cell-free assay; 0.5 µM).
`FC(F)(F)Oc1cccc(-c2cnc3ccc(-c4ccncc4)nn23)c1` gave an activity vs control of 59% (enzyme activity; inhibitor; radiometric; 1 µM).
The remaining binding of `CS(=O)(=O)c1cc(C2(NC(=O)c3cncc4c3cnn4-c3ccc(F)cc3)CC2)ccn1` is reported as 75% (cell-free assay; competition with immobilised ligand; 1 µM).
`O=C(CSc1nc2nccnc2c(=O)n1CCc1ccccc1)Nc1nccs1` has an inhibition of 5% (enzyme activity; inhibitor; 10 µM).
With `Cn1c(=O)n(-c2ccc(C(C)(C)C#N)cc2)c2c3cc(-c4cnc5ccccc5c4)ccc3ncc21` the remaining activity was 61% (enzyme activity; inhibitor; 10 µM).
`Cc1noc([C@H]2C[C@@H](c3ccc(C(F)(F)F)cc3)CN(C(=O)N3CCS(=O)(=O)C3)C2)n1` gave a remaining binding of 100% (cell-free assay; competition with immobilised ligand; 1 µM).
